The source made the active and inactive calls. The calls are words filed in the database; no cut-off is given here.
Tests used:
[1] = system: HL-60; assay: The ability to induce differentiation of human promyelocytic leukemia cell line HL-60 to mature granulocytes was determined by nitro blue tetrazolium (NBT) reduction assay; assay type: functional; conditions: read-out: ED50 (the source's name)
Outline: (§1)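 HL-60 cells grown in RPMI1640 with 5% FCS and antibiotics were seeded at about 8×10^4 cells/mL. Compounds were added from 2 mM ethanol stocks (final ethanol below 0.5%; ethanol-only controls) and cells incubated 4 days. Percent differentiated cells was scored by NBT reduction (0.2% NBT plus TPA 200 ng/mL, 20 min, 37 °C; formazan-positive cells counted, minimum 200 cells). Assays were run at least twice, and ED50 was obtained by the van der Waerden method.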

[2] = system: HL-60; assay: The ability to induce differentiation of human promyelocytic leukemia cell line HL-60 to mature granulocytes relative to retinoic acid was determined by nitro blue tetrazolium (NBT) reduction assay; assay type: functional
Outline: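 HL-60 cells in RPMI1640 with 5% FCS, 37 °C, 5% CO2, seeded at about 8×10^4 cells/mL. Compounds were added from 2 mM ethanol stocks (final ethanol below 0.5%) and cells incubated 4 days. NBT reduction (0.2% NBT, TPA 200 ng/mL, 20 min, 37 °C) was scored on ≥200 cells. ED50 was calculated by van der Waerden; the value is the retinoic acid ED50 divided by the compound ED50 from concurrent runs, ×100.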

[3] = system: HL-60; assay: The ability to induce differentiation of human promyelocytic leukemia cell line HL-60 to mature granulocytes was determined by nitro blue tetrazolium (NBT) reduction assay; Inactive; assay type: functional, cell-based; outline: as §1

Work on CCn1c(-c2ccc(C(=O)O)cc2)nc2cc3c(cc21)C(C)(C)CCC3(C)C yielded an EC50 [1] of 46 nM and a Relative activity [2] of 4.9.
Compound CC(C)n1c(-c2ccc(C(=O)O)cc2)nc2cc3c(cc21)C(C)(C)CCC3(C)C has an EC50 [1] greater than 10000 nM and a Relative activity [2] of less than 0.01.
With CC1(C)CCC(C)(C)c2cc3c(cc21)N=C(c1ccc(C(=O)O)cc1)CC(=O)N3 the ED50 [3] was “inactive”.
CN1C(=O)CC(c2ccc(C(=O)O)cc2)=Nc2cc3c(cc21)C(C)(C)CCC3(C)C showed an EC50 [1] of 530 nM and a Relative activity [2] of 0.43.
CC1=C(/C=C/C(C)=C/C=C/C(C)=C/C(=O)O)C(C)(C)CCC1 [TRETINOIN] was tested, and the EC50 [1] was 2.4 nM and the Relative activity [2] was 100.
With CN1c2cc3c(cc2N=C(c2ccc(C(=O)O)cc2)c2ccccc21)C(C)(C)CCC3(C)C the ED50 [3] was “inactive”.
For CC1(C)CCC(C)(C)c2cc3[nH]c(-c4ccc(C(=O)O)cc4)nc3cc21, the EC50 [1] was 320 nM and the Relative activity [2] was 0.7.
With CC1(C)CCC(C)(C)c2cc3c(cc21)nc(-c1ccc(C(=O)O)cc1)n3-c1ccccc1 the ED50 [3] was “inactive”.
CC1(C)CCC(C)(C)c2cc(NC(=O)c3ccc(C(=O)O)cc3)ccc21 [TAMIBAROTENE] showed an EC50 [1] of 0.79 nM and a Relative activity [2] of 350.
CC1(C)CCC(C)(C)c2cc3c(cc21)nc(-c1ccc(C(=O)O)cc1)n3Cc1ccccc1 was tested, and the ED50 [3] was “inactive”.
For CC1(C)CCC(C)(C)c2cc3c(cc21)NC(=O)CN(c1ccc(C(=O)O)cc1)C3=O, the ED50 [3] was “inactive”.
Work on Cn1c(-c2ccc(C(=O)O)cc2)nc2cc3c(cc21)C(C)(C)CCC3(C)C yielded an EC50 [1] of 3.4 nM and a Relative activity [2] of 65.
CC1(C)CCC(C)(C)c2cc3c(cc21)Nc1ccccc1C(c1ccc(C(=O)O)cc1)N3 (stereo unspecified) gave an EC50 [1] greater than 10000 nM and a Relative activity [2] of less than 0.01.
